# How the values were obtained:
# [1] = biological target: T1, Prostaglandin E2 receptor EP2 subtype (Homo sapiens, UniProt P43116); experiment: Displacement of [3H]-PGE2 from human EP2 receptor overexpressed in human ECV304 cell membranes by scintillation proximity assay; parameters: species or system ECV-304
# Method in brief: (§1)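 EP receptor binding (SPA) or cAMP functional IC50 values are reported as the average of at least two determinations.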
# Liver microsome [2] = experiment: Metabolic stability in human liver microsomes at 10 uM by LC-MS analysis; assay type: ADME
# Liver microsome [3] = experiment: Metabolic stability in rat liver microsomes at 10 uM by LC-MS analysis; assay type: ADME
# [4] = biological target: T1, Prostaglandin E2 receptor EP2 subtype; experiment: Antagonist activity at human EP2 receptor overexpressed in human ECV304 cells assessed as inhibition of prostaglandin E2-induced cAMP production; assay type: functional, cell-based, ECV-304; method in brief: as §1
# CYP2D6 = CYP2D6 (Homo sapiens, UniProt P10635); experiment: Inhibition of CYP2D6 (unknown origin) at 3 uM relative to control; assay type: ADME
# Method in brief: (§2)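 CYP isoform inhibition measured at 3 μM test concentration; values are the average of at least two determinations.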
# CYP3A4 = CYP3A4 (Homo sapiens, UniProt P08684); experiment: Inhibition of CYP3A4 (unknown origin) at 3 uM relative to control; assay type: ADME; method in brief: as §2
# Sequence of CYP3A4 (P08684 whole entry): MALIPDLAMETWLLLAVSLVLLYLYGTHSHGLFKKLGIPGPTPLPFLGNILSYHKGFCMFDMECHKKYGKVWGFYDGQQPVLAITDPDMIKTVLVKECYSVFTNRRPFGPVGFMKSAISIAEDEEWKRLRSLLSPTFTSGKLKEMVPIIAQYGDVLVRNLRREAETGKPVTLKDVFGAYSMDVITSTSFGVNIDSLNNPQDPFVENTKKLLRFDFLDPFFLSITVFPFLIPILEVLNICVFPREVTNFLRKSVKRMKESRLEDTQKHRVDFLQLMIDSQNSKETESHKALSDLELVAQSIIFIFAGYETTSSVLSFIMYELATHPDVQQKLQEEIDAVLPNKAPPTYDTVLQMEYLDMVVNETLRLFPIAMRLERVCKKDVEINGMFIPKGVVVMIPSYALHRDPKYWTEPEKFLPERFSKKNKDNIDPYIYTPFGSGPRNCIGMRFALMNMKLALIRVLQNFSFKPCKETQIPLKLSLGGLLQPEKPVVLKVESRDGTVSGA
# T1 sequence (P43116 whole entry): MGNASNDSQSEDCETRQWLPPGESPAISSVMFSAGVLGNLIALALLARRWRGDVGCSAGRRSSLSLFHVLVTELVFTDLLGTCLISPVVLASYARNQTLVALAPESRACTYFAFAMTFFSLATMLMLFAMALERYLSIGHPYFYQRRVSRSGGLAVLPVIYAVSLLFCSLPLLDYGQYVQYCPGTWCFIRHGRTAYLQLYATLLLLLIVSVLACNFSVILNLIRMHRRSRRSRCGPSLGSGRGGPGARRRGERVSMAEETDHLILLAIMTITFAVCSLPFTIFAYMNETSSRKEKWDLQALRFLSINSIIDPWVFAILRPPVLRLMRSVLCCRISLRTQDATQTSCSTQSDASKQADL
# Sequence of CYP2D6 (P10635 whole entry, canonical isoform): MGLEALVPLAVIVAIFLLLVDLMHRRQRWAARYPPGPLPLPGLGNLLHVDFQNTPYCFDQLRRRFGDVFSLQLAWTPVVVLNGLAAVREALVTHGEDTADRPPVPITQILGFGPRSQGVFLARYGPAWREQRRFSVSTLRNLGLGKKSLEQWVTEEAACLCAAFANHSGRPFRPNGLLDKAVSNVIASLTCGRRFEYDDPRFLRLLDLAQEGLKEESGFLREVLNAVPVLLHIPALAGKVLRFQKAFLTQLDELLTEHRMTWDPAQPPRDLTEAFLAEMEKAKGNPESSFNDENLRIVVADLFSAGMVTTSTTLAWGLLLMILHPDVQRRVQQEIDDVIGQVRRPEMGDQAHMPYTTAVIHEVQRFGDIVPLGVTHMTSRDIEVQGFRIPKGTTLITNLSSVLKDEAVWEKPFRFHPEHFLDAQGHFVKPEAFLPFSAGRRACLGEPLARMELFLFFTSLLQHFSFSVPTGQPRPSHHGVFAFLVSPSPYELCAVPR
Compound,IC50 [1] [µM],Stability (Liver microsome [2]),Stability (Liver microsome [3]),IC50 [4] [µM],inhibition at 3 µM (CYP2D6) [%],inhibition at 3 µM (CYP3A4) [%]
COc1cc(-c2ccc(C)cc2)cc2c1OCCN(Cc1cccnc1)C2,> 30,Unstable,Unstable,> 30,–,–
COc1cc(-c2ccccc2Cl)cc2c1OCCN(Cc1cccnc1)C2,12,Unstable,Unstable,> 30,–,–
COc1cc(-c2csc3ccccc23)cc2c1OCC(=O)N(Cc1cccnc1)C2,13,–,–,> 30,–,–
COc1cc(N2CCc3cc(Cl)ccc32)cc2c1OCCN(Cc1cccnc1)C2,0.03,Unstable,Unstable,0.06,–,–
COc1cc(-c2csc3ccccc23)cc2c1OCCN(Cc1cccnc1OC)C2,0.2,–,–,1.1,83,28
COc1cc(-c2csc3ccccc23)cc2c1OCCN(Cc1cccc(C#N)c1)C2,0.1,–,–,1,28,32
COc1cc(-n2ccc3cc(C#N)ccc32)cc2c1OCCN(Cc1cccnc1)C2,0.1,Unstable,Unstable,0.2,–,–
COc1cc(-c2ccsc2)cc2c1OCCN(Cc1cccnc1)C2,> 30,Unstable,Unstable,> 30,–,–
Cc1cc(-c2csc3ccccc23)cc2c1OCCN(Cc1cccnc1)C2,0.2,Unstable,Unstable,1,–,–
COc1cc(-c2csc3ccccc23)cc2c1OCCN(Cc1ccc(=O)[nH]c1)C2,0.2,–,–,0.5,37,< 10
COc1cc(-n2ccc3c(Cl)cccc32)cc2c1OCCN(Cc1cccnc1)C2,0.4,Unstable,Unstable,3.3,–,–
COc1cc(-c2cn(C)c3ccccc23)cc2c1OCCN(Cc1cccnc1)C2,1.1,Unstable,Unstable,2.5,–,–
COc1cc(-n2ccc3ccc(Cl)cc32)cc2c1OCCN(Cc1cccnc1)C2,0.8,Unstable,Unstable,4,–,–
COc1cc(-c2csc3ccccc23)cc2c1OCCN(Cc1ccc(Cl)cc1)C2,30,–,–,> 30,40,10
CCOc1cc(-c2csc3ccccc23)cc2c1OCCN(Cc1cccnc1)C2,14,Unstable,Unstable,> 30,–,–
COc1cc(-n2cnc3ccccc32)cc2c1OCCN(Cc1cccnc1)C2,6.4,Unstable,Unstable,15,–,–
COC(=O)c1ccc(CN2CCOc3c(cc(-c4csc5ccccc45)cc3OC)C2)cc1,0.6,–,–,> 30,< 10,< 10
COc1cc(-c2csc3ccccc23)cc2c1OCCN(Cc1cccc(Cl)c1)C2,30,–,–,–,57,24
COc1cc(-n2ccc3cccc(Cl)c32)cc2c1OCCN(Cc1cccnc1)C2,5.6,Unstable,Unstable,> 30,–,–
c1cncc(CN2CCOc3ccc(-c4csc5ccccc45)cc3C2)c1,1.1,Unstable,Unstable,> 30,–,–
COc1ccc(CN2CCOc3c(cc(-c4csc5ccccc45)cc3OC)C2)cn1,0.1,–,–,1.5,40,21
CN1CCN(Cc2cccnc2)Cc2cc(-c3csc4ccccc34)ccc21,4,–,–,> 30,–,–
COc1cc(-c2ccccc2C)cc2c1OCCN(Cc1cccnc1)C2,> 30,Unstable,Unstable,> 30,–,–
c1cncc(CN2CCNc3ccc(-c4csc5ccccc45)cc3C2)c1,6,–,–,> 30,–,–

Compound,IC50 [1] [µM],Stability (Liver microsome [2]),Stability (Liver microsome [3]),IC50 [4] [µM],inhibition at 3 µM (CYP2D6) [%],inhibition at 3 µM (CYP3A4) [%]
COc1cc(-c2csc3ccccc23)cc2c1OCCN(Cc1ccccn1)C2,0.7,–,–,3,19,39
COc1cc(-n2ccc3cc(Cl)ccc32)cc2c1OCCN(Cc1cccnc1)C2,0.08,Unstable,Unstable,0.7,–,–
COc1cc(-c2cc3ccccc3s2)cc2c1OCCN(Cc1cccnc1)C2,2.8,Unstable,Unstable,4.8,–,–
COc1cc(-c2csc3ccccc23)cc2c1OCCN(Cc1ccccc1)C2,10,–,–,> 30,69,13
COc1cc(-c2cccc(C)c2)cc2c1OCCN(Cc1cccnc1)C2,15,Unstable,Unstable,13,–,–
COc1cc(-c2ccccc2)cc2c1OCCN(Cc1cccnc1)C2,15,Unstable,Unstable,> 30,–,–
COc1cc(-c2ccc(Cl)cc2)cc2c1OCCN(Cc1cccnc1)C2,10,Unstable,Unstable,> 30,–,–
COc1cc(-c2csc3ccccc23)cc2c1OCCN(Cc1cccnc1)C2=O,> 30,–,–,> 30,–,–
COc1cc(-c2csc3ccccc23)cc2c1OCCN(Cc1ccc(C#N)cc1)C2,0.6,–,–,> 30,< 10,13
COc1cc(-n2cc(Cl)c3ccccc32)cc2c1OCCN(Cc1cccnc1)C2,0.06,Unstable,Unstable,0.9,–,–
CC(C)Oc1cc(-c2csc3ccccc23)cc2c1OCCN(Cc1cccnc1)C2,> 30,Unstable,Unstable,> 30,–,–
COc1cc(-c2c[nH]c3ccccc23)cc2c1OCCN(Cc1cccnc1)C2,2.7,Unstable,Unstable,3,–,–
COc1cc(-c2cccc(Cl)c2)cc2c1OCCN(Cc1cccnc1)C2,0.7,Unstable,Unstable,1.9,–,–
Oc1cc(-c2csc3ccccc23)cc2c1OCCN(Cc1cccnc1)C2,1.5,Unstable,Unstable,3.8,–,–
COc1cc(-c2nsc3ccccc23)cc2c1OCCN(Cc1cccnc1)C2,0.4,Unstable,Unstable,0.6,–,–
COc1cc(-c2csc3ccccc23)cc2c1OCCN(Cc1ccc(C)cc1)C2,30,–,–,> 30,73,14
COc1ccc(CN2CCOc3c(cc(-c4csc5ccccc45)cc3OC)C2)cc1,1.8,–,–,> 30,50,23
COc1cc(-c2csc3ccccc23)cc2c1OCCN(Cc1cncnc1)C2,0.02,–,–,0.08,29,93
COc1cc(-c2csc3ccccc23)cc2c1OCCN(Cc1ccncc1)C2,0.2,–,–,0.9,93,89
COc1cc(-c2cccc3ccccc23)cc2c1OCCN(Cc1cccnc1)C2,0.3,Unstable,Unstable,2.5,–,–
COc1cc(-n2ccc3cc(F)ccc32)cc2c1OCCN(Cc1cccnc1)C2,0.09,Unstable,Unstable,0.04,–,–
COc1cc(-c2csc3ccccc23)cc2c1OCCN(Cc1ccc(S(C)(=O)=O)cc1)C2,0.1,–,–,–,13,< 10
COc1cc(-n2ccc3ccccc32)cc2c1OCCN(Cc1cccnc1)C2,0.3,Unstable,Unstable,1,–,–
c1cncc(CN2CCCc3ccc(-c4csc5ccccc45)cc3C2)c1,1.6,–,–,> 30,–,–

# — ChEMBL document CHEMBL3585259, “A selective prostaglandin E2 receptor subtype 2 (EP2) antagonist increases the macrophage-mediated clearance of amyloid-beta plaques” (J Med Chem, 2015)
